Results: ChEMBL document CHEMBL4265991

Legend:
[1] = compound: O=S1(=O)C=C(Sc2nnc(-c3ccccc3)o2)c2ccccc21; experiment: Inhibition of recombinant Cryptococcus neoformans His-tagged IMPDH expressed in Escherichia coli BL21 (DE3) at 2.5 uM assessed as Kcat for substrate using IMP as fixed substrate at 500 uM and NAD as second substrate with varying concentrations of 31.25 to 1300 uM (reference value: 21.5 /s)
How it was run: (§1)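 Recombinant C. neoformans IMPDH, 100 nM final, reaction started by adding enzyme. NADH production monitored at 340 nm. Inhibitor series ran from 20 to 0.31 µM; MPA tested at 312 to 39 nM. Km and Vmax fitted to the Michaelis–Menten equation; inhibition type taken from shifts in Km and Vmax.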

[2] = substrate: COc1c(C)c2c(c(O)c1C/C=C(\C)CCC(=O)O)C(=O)OC2; details: Cryptococcus neoformans; 0.078 uM
[3] = compound: COc1ccccc1-c1nnc(SC2=CS(=O)(=O)c3ccccc32)o1; experiment: (§2) Inhibition of recombinant Cryptococcus neoformans His-tagged IMPDH expressed in Escherichia coli BL21 (DE3) at 2.5 uM assessed as Km for substrate using NAD as fixed substrate at 700 uM and IMP as second substrate with varying concentrations of 25 to 800 uM (reference value: 257.5 +/- 23 microM); how it was run: as §1
[4] = compound: O=S1(=O)C=C(Sc2nnc(-c3ccccc3)o2)c2ccccc21; experiment: as §2; how it was run: as §1
[5] = compound: COc1ccccc1-c1nnc(SC2=CS(=O)(=O)c3ccccc32)o1; experiment: (§3) Inhibition of recombinant Cryptococcus neoformans His-tagged IMPDH expressed in Escherichia coli BL21 (DE3) at 10 uM assessed as Kcat for substrate using IMP as fixed substrate at 500 uM and NAD as second substrate with varying concentrations of 31.25 to 1300 uM (reference value: 21.5 /s); how it was run: as §1
[6] = compound: O=S1(=O)C=C(Sc2nnc(-c3ccccc3)o2)c2ccccc21; experiment: as §3; how it was run: as §1
[7] = substrate: COc1c(C)c2c(c(O)c1C/C=C(\C)CCC(=O)O)C(=O)OC2; details: Cryptococcus neoformans; 0.156 uM
[8] = compound: COc1ccccc1-c1nnc(SC2=CS(=O)(=O)c3ccccc32)o1; experiment: (§4) Inhibition of recombinant Cryptococcus neoformans His-tagged IMPDH expressed in Escherichia coli BL21 (DE3) at 0.3 uM assessed as Km for substrate using IMP as fixed substrate at 500 uM and NAD as second substrate with varying concentrations of 31.25 to 1300 uM (reference value: 257.5 +/- 23 microM); how it was run: as §1
[9] = compound: O=S1(=O)C=C(Sc2nnc(-c3ccccc3)o2)c2ccccc21; experiment: as §4; how it was run: as §1
[10] = substrate: COc1c(C)c2c(c(O)c1C/C=C(\C)CCC(=O)O)C(=O)OC2; details: Cryptococcus neoformans; 0.078 uM; remark: listed apart in the source
[11] = substrate: COc1c(C)c2c(c(O)c1C/C=C(\C)CCC(=O)O)C(=O)OC2; details: Cryptococcus neoformans; 0.039 uM
[12] = compound: COc1ccccc1-c1nnc(SC2=CS(=O)(=O)c3ccccc32)o1; experiment: (§5) Inhibition of recombinant Cryptococcus neoformans His-tagged IMPDH expressed in Escherichia coli BL21 (DE3) at 0.3 uM assessed as Kcat for substrate using NAD as fixed substrate at 700 uM and IMP as second substrate with varying concentrations of 25 to 800 uM (reference value: 21.5 /s); how it was run: as §1
[13] = compound: O=S1(=O)C=C(Sc2nnc(-c3ccccc3)o2)c2ccccc21; experiment: as §5; how it was run: as §1
[14] = compound: COc1ccccc1-c1nnc(SC2=CS(=O)(=O)c3ccccc32)o1; experiment: (§6) Inhibition of recombinant Cryptococcus neoformans His-tagged IMPDH expressed in Escherichia coli BL21 (DE3) at 10 uM assessed as Km for substrate using NAD as fixed substrate at 700 uM and IMP as second substrate with varying concentrations of 25 to 800 uM (reference value: 257.5 +/- 23 microM); how it was run: as §1
[15] = compound: O=S1(=O)C=C(Sc2nnc(-c3ccccc3)o2)c2ccccc21; experiment: as §6; how it was run: as §1
[16] = substrate: COc1c(C)c2c(c(O)c1C/C=C(\C)CCC(=O)O)C(=O)OC2; details: Cryptococcus neoformans; 0.039 uM; remark: listed apart in the source
[17] = substrate: COc1c(C)c2c(c(O)c1C/C=C(\C)CCC(=O)O)C(=O)OC2; details: Cryptococcus neoformans; 0.039 uM; remark: listed apart in the source
[18] = compound: COc1ccccc1-c1nnc(SC2=CS(=O)(=O)c3ccccc32)o1; experiment: (§7) Inhibition of recombinant Cryptococcus neoformans His-tagged IMPDH expressed in Escherichia coli BL21 (DE3) at 2.5 uM assessed as Vmax for substrate using IMP as fixed substrate at 500 uM and NAD as second substrate with varying concentrations of 31.25 to 1300 uM (reference value: 1.5 microM/min); how it was run: as §1
[19] = compound: O=S1(=O)C=C(Sc2nnc(-c3ccccc3)o2)c2ccccc21; experiment: as §7; how it was run: as §1
[20] = substrate: COc1c(C)c2c(c(O)c1C/C=C(\C)CCC(=O)O)C(=O)OC2; details: Cryptococcus neoformans; 0.156 uM; remark: listed apart in the source
[21] = compound: COc1ccccc1-c1nnc(SC2=CS(=O)(=O)c3ccccc32)o1; experiment: Inhibition of recombinant Cryptococcus neoformans His-tagged IMPDH expressed in Escherichia coli BL21 (DE3) at 0.3 uM assessed as Kcat for substrate using IMP as fixed substrate at 500 uM and NAD as second substrate with varying concentrations of 31.25 to 1300 uM (reference value: 21.5 /s); how it was run: as §1
[22] = substrate: COc1c(C)c2c(c(O)c1C/C=C(\C)CCC(=O)O)C(=O)OC2; details: Cryptococcus neoformans; 0.156 uM; remark: listed apart in the source
[23] = compound: COc1ccccc1-c1nnc(SC2=CS(=O)(=O)c3ccccc32)o1; experiment: (§8) Inhibition of recombinant Cryptococcus neoformans His-tagged IMPDH expressed in Escherichia coli BL21 (DE3) at 0.3 uM assessed as Vmax for substrate using IMP as fixed substrate at 500 uM and NAD as second substrate with varying concentrations of 31.25 to 1300 uM (reference value: 1.5 microM/min); how it was run: as §1
[24] = compound: O=S1(=O)C=C(Sc2nnc(-c3ccccc3)o2)c2ccccc21; experiment: as §8; how it was run: as §1
[25] = compound: COc1ccccc1-c1nnc(SC2=CS(=O)(=O)c3ccccc32)o1; experiment: (§9) Inhibition of recombinant Cryptococcus neoformans His-tagged IMPDH expressed in Escherichia coli BL21 (DE3) at 10 uM assessed as Km for substrate using IMP as fixed substrate at 500 uM and NAD as second substrate with varying concentrations of 31.25 to 1300 uM (reference value: 257.5 +/- 23 microM); how it was run: as §1
[26] = compound: O=S1(=O)C=C(Sc2nnc(-c3ccccc3)o2)c2ccccc21; experiment: as §9; how it was run: as §1
[27] = substrate: COc1c(C)c2c(c(O)c1C/C=C(\C)CCC(=O)O)C(=O)OC2; details: Cryptococcus neoformans; 0.039 uM; remark: listed apart in the source

B1: Inosine-5'-monophosphate dehydrogenase (Cryptococcus neoformans var. neoformans serotype D (strain JEC21 /ATCC MYA-565) (Filobasidiella neoformans)), Q5KP44 (protein)
chain: MADTNPNAPPRSDSLLNPADALKYLEEYPRGDGLSLQELMDSRKNGGLTYNDFLVLPGHISFPASDVSLQSRATKNIVLNTPFLSSPMDTVTEDRMAIALALHGGLGIIHHNCSAEEQAAMVRRVKKYENGFITDPLCLGPDATVGDVLEIKAKFGFCGVPITETGAPNSKLLGIVTGRDVQFQDAETPIKSVMTTEVVTGSSPITLEKANSLLRETKKGKLPIVDSNGHLVSLVARSDLLKNQNYPYASKVPESKQLYCGAAIGTRPGDKDRLKLLAEAGLDVVVLDSSQGDSVYQIEFIKWIKQTYPKIEIIAGNVVTREQAAQLIAAGADGLRIGMGSGSICITQEVMAVGRPQGTAVYAVAEFASRFGIPCIADGGIGNIGHIAKALALGASAVMMGGLLAGTTESPGEYFYHEGKRVKVYRGMGSIEAMEHTQRGSASGKRSILNLDNAATARYFSEADAVKVAQGVSGDVADKGSINKFVPYLFTGLQHSFQDAGVKSVSELHSCARSGSLRFELRTASAQLEGGVHGLNSYTKRLFA
B1 gave a kcat [1] of 1.3 s⁻¹, a kcat [2] of 0.6 s⁻¹ and a Km [3] of 165 µM. It also gave a Km [4] of 187 µM, a kcat [5] of 1 s⁻¹ and a kcat [6] of 1 s⁻¹. For the same protein, the Vmax [7] was 0.3 µM/min, the Km [8] was 278 µM and the Km [9] was 307 µM. For the same protein, the kcat [10] was 0.6 s⁻¹, the Km [11] was 200 µM and the kcat [12] was 1.4 s⁻¹. For the same protein, the kcat [13] was 1.1 s⁻¹, the Km [14] was 258 µM and the Km [15] was 316 µM. For the same protein, the kcat [16] was 0.9 s⁻¹, the Vmax [17] was 0.9 µM/min and the Vmax [18] was 1.5 µM/min. It also gave a Vmax [19] of 1.3 µM/min, a Km [20] of 32 µM and a kcat [21] of 1.5 s⁻¹. The kcat [22] was 0.25 s⁻¹, the Vmax [23] was 1.5 µM/min and the Vmax [24] was 1.5 µM/min. It also gave a Km [25] of 355 µM, a Km [26] of 386 µM and a Km [27] of 64 µM.
